Columns and labels:
Type in all cases: functional
Rattus norvegicus [1] = organism: Rattus norvegicus; assay: Solvolytic stability was measured relative to p-hydroxyphenethyl bromide
Outline: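 Solvolysis rates were measured in 40% ethanol-water at 50 °C, buffered to pH 7. Values are 1/k_rel = (k_compound/k_p-hydroxyphenylethyl bromide)^-1.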

Rattus norvegicus [2] = organism: Rattus norvegicus; assay: Percent injected dose per gram liver at 1 hr with unlabeled estradiol
Outline: (§1)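 Same iv biodistribution in immature female rats, killed at 1 h, with unlabeled estradiol coinjected to block receptor uptake: 9 μg with [125I]iodonorhexestrol (3 rats), 18 μg with the [77Br]bromonorhexestrol/16α-[125I]iodoestradiol pair (5 rats). Tissue and blood radioactivity were counted as % injected dose/g and tissue-to-blood ratio.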

Rattus norvegicus [3] = organism: Rattus norvegicus; assay: Percent injected dose per gram lung at 1 hr
Outline: (§2)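 Immature (25 day) female Sprague-Dawley rats (ca. 50 g) were dosed iv (jugular or tail vein) in ethanol plus 0.9% NaCl/rat serum (1:1). Doses were 2 μCi of [125I]iodonorhexestrol (≤15 pmol/dose), or 2 μCi each of [77Br]bromonorhexestrol (≤1.25 pmol/dose) and 16α-[125I]iodoestradiol (2 pmol/dose). Rats were killed at 1, 3 or 6 h; blood and tissues were weighed and γ-counted. Thyroid weight assumed 0.005 g/100 g body weight. Mean ± SD.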

Rattus norvegicus [4] = organism: Rattus norvegicus; assay: Percent injected dose per gram lung at 1 hr with unlabeled estradiol; outline: as §1
Rattus norvegicus [5] = organism: Rattus norvegicus; assay: Percent injected dose per gram lung at 6 hr; outline: as §2
Rattus norvegicus [6] = organism: Rattus norvegicus; assay: Percent injected dose per gram spleen at 1 hr; outline: as §2
Rattus norvegicus [7] = organism: Rattus norvegicus; assay: Percent injected dose per gram blood at 1 hr
Outline: (§3)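 Immature (25-day, ca. 50 g) Sprague-Dawley female rats received an iv injection (jugular or tail vein) of HPLC-purified tracer in ethanol plus 0.9% NaCl/rat serum 1:1. Doses were 2 μCi [125I]iodo tracer (≤15 pmol), or 2 μCi [77Br]bromo tracer (≤1.25 pmol) with 2 μCi 16α-[125I]iodoestradiol. Animals were killed at 1 h; blood and tissues were weighed and γ-counted. Blocking: coinjected unlabeled estradiol, 9 μg (iodo) or 18 μg (bromo). Mean ± SD.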

Rattus norvegicus [8] = organism: Rattus norvegicus; assay: Percent injected dose per gram blood at 1 hr with unlabeled estradiol; outline: as §3
Rattus norvegicus [9] = organism: Rattus norvegicus; assay: Percent injected dose per gram esophagus at 1 hr; outline: as §3
Rattus norvegicus [10] = organism: Rattus norvegicus; assay: Percent injected dose per gram Muscle at 6 hr
Outline: (§4)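 Dual-label study in immature 25-day female Sprague-Dawley rats (ca. 50 g). Each received 2 μCi [77Br]bromo tracer (≤1.25 pmol/dose) and 2 μCi 16α-[125I]iodoestradiol (2 pmol/dose) by tail or jugular vein, in ethanol diluted with saline/rat serum 1:1. Rats were killed at 3 or 6 h; blood and 11 tissues were weighed and counted. Five rats per time point; mean ± SD.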

Rattus norvegicus [11] = organism: Rattus norvegicus; assay: Percent injected dose per gram Ovaries at 1 hr with unlabeled estradiol; outline: as §3
Rattus norvegicus [12] = organism: Rattus norvegicus; assay: Percent injected dose per gram Ovaries at 3h; outline: as §4
[13] = Ovary/blood distribution ratio was determined in immature female rats at 1 hr; outline: as §3
[14] = Kidney/blood distribution ratio was determined in immature female rats at 6 hr; outline: as §4
[15] = Liver/blood distribution ratio was determined in immature female rats at 1 hr; outline: as §3
[16] = Liver/blood distribution ratio was determined in immature female rats at 1 hr with unlabeled estradiol; outline: as §3
[17] = Liver/blood distribution ratio was determined in immature female rats at 6 hr; outline: as §4
[18] = Lung/blood distribution ratio was determined in immature female rats at 3h; outline: as §4
[19] = Lung/blood distribution ratio was determined in immature female rats at 6 hr; outline: as §4
[20] = Spleen/blood distribution ratio was determined in immature female rats at 1 hr with unlabeled estradiol
[21] = Kidney/blood distribution ratio was determined in immature female rats at 1 hr; outline: as §3
[22] = Kidney/blood distribution ratio was determined in immature female rats at 1 hr with unlabeled estradiol; outline: as §3
[23] = Tissue/blood distribution ratio was measured in immature female rats at 3h; outline: as §2
[24] = Thyroid/blood distribution ratio was determined in immature female rats at 1 hr; outline: as §2
[25] = Uterus/blood distribution ratio was measured in immature female rats at 3h; outline: as §2
Rattus norvegicus [26] = organism: Rattus norvegicus; assay: Percent injected dose per gram kidney at 6 hr; outline: as §4
Rattus norvegicus [27] = organism: Rattus norvegicus; assay: Percent injected dose per gram spleen at 6 hr; outline: as §2
[28] = Esophagus/blood distribution ratio was determined in immature female rats at 1 hr; outline: as §3

In the case of `CC[C@H](c1ccc(O)cc1)[C@@H](CBr)c1ccc(O)cc1`, the 1/krel (Rattus norvegicus [1]) is reported as 1.17, the Injected dose (Rattus norvegicus [2]) is reported as 1.46% and the Injected dose (Rattus norvegicus [3]) is reported as 0.42%. It also gave an Injected dose (Rattus norvegicus [4]) of 0.8%, an Injected dose (Rattus norvegicus [5]) of 1.02% and an Injected dose (Rattus norvegicus [6]) of 0.38%. For the same compound, the Injected dose (Rattus norvegicus [7]) was 0.75%, the Injected dose (Rattus norvegicus [8]) was 0.98% and the Injected dose (Rattus norvegicus [9]) was 0.38%. For the same compound, the Injected dose (Rattus norvegicus [10]) was 0.35%, the Injected dose (Rattus norvegicus [11]) was 0.72% and the Injected dose (Rattus norvegicus [12]) was 1.28%. The Ratio [13] was 1.98, the Ratio [14] was 0.89 and the Ratio [15] was 1.69. For the same compound, the Ratio [16] was 1.51, the Ratio [17] was 0.69 and the Ratio [18] was 0.68. It also gave a Ratio [19] of 0.76, a Ratio [20] of 0.51 and a Ratio [21] of 1.29. The Ratio [22] was 0.84, the Ratio [23] was 1 and the Ratio [24] was 0.32. It also gave a Ratio [25] of 2.86, an Injected dose (Rattus norvegicus [26]) of 0.9% and an Injected dose (Rattus norvegicus [27]) of 0.69%. For the same compound, the Ratio [28] was 0.54.

— ChEMBL document CHEMBL1121966, “(2R*,3S*)-1-[125I]Iodo-2,3-bis(4-hydroxyphenyl)pentane ([125I]iodonorhexestrol) and (2R*,3S*)-1-[77Br]Bromo-2,3-bis(4-hydroxyphenyl)pentane ([77Br]bromonorhexestrol), two gamma-emitting estrogens that show receptor-mediated uptake by target tissues in vivo” (1982)
